This is an account of results in ChEMBL document CHEMBL4513216, “Probing the Open Global Health Chemical Diversity Library for Multistage-Active Starting Points for Next-Generation Antimalarials” (ACS Infect Dis, 2020).

A short description of the data set: Toxicity liver stage against HepG2, at 10uM. The class given is cell-based. Also on record: test concentration 10 uM, cell line HepG2-A16-CD81EGFP. The following applies: human, HepG2-A16-CD81EGFP cells; read-out: INHIBITION
The method, boiled down: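 Uninfected HepG2-A16-CD81EGFP cells, 3 × 10^3 per well, 1536-well, plated on prespotted compound at 10 μM final, parasite-free screening media added to match infected plates; puromycin 10 μM positive, DMSO 0.5% negative; run in parallel with 48 h PbLuc assay at 37 °C, 5% CO2; viability by CellTiter-Glo luminescence, normalized to controls.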
On to `NC(=O)c1ccnc(N2CCCC(CO)(Cc3ccccc3)C2)c1` (stereo not drawn), for which the cytotoxicity at 10 µM was 11.6%.

For `CN1CCN(Cc2nc3c(s2)CCCC3)[C@H]2CS(=O)(=O)C[C@H]21`, the cytotoxicity at 10 µM was determined as 2.81%.

Regarding `COc1ccc(CN(C)[C@@H]2CN(C(=O)c3ccccc3)C[C@H]2O)cc1`, the cytotoxicity at 10 µM is -2.64%.

Turning to `O[C@@H]1CC(CNCC2CC2)(COc2cccnc2)C[C@@H]1O` (stereo partly drawn), the cytotoxicity at 10 µM was -2.64%.

Take `O=C(NC1CCN(c2ccc(-c3ccccc3F)nn2)C1)c1ccc[nH]1` (stereo not drawn): the cytotoxicity at 10 µM is 7.4%.

In the case of `Cc1nnc([C@@H]2CC[C@@H]3[C@@H](CCN3C3CCOCC3)O2)o1`, the cytotoxicity at 10 µM came to 8.58%.

On to `COc1ccc2c(c1)C(C(=O)N(C)CCc1cnn(C)c1)CC(=O)N2` (stereo not drawn), for which the cytotoxicity at 10 µM is -57.2%.

Consider `CCS(=O)(=O)N1Cc2ncn(C)c2C(COCC2CCOCC2)C1` (stereo not drawn), for which the cytotoxicity at 10 µM was -72.6%.

Consider `CN1C(=O)CC(C(=O)O)C12CCN(Cc1ccc(Cl)c(F)c1)CC2` (stereo not drawn), for which the cytotoxicity at 10 µM stood at 2.91%.

Take `CNC(=O)N1CC[C@@H]2CN(Cc3ccccc3)S(=O)(=O)[C@@H]2CC1`: the cytotoxicity at 10 µM was -96.6%.

With `CCc1nc(C2CCCN(C(=O)CN(C)S(C)(=O)=O)C2)no1` (stereo not drawn), the cytotoxicity at 10 µM was -3.22%.

In the case of `Cc1ccoc1C(=O)N1CC[C@@]2(C[C@H](NS(C)(=O)=O)CCO2)C1`, the cytotoxicity at 10 µM is 7.43%.

Turning to `COCCn1cc2c(n1)C(CNS(C)(=O)=O)OCC2` (stereo not drawn), the cytotoxicity at 10 µM was found to be 0.763%.

As for `O=C(NCc1cccnc1)N1CCC2(CC(=O)N(c3ccsc3)C2)C1` (stereo not drawn), the cytotoxicity at 10 µM was -0.125%.

For `Cc1nn(CC(=O)N2CCN(Cc3cnn(C)c3C)CC2)cc1Cl`, the cytotoxicity at 10 µM is -3.22%.

For the molecule `CN1CCN(C(=O)c2cc(C#N)cn2C)c2ccccc2C1`, the cytotoxicity at 10 µM is 5.45%.

Take `COCCC(=O)N1CCC2(COCc3cnc(N4CCOCC4)nc32)C1` (stereo not drawn): the cytotoxicity at 10 µM came to 2.21%.

Turning to `CCN1CCOCC2(CCCN(C(=O)c3cccc(O)c3)C2)C1` (stereo not drawn), the cytotoxicity at 10 µM is 0.14%.

Take `CN(Cc1nc(Cc2cccc(F)c2)no1)C1CCOCC1`: the cytotoxicity at 10 µM worked out at 2.79%.

As for `Cc1ccc(F)c2c1CCCN2C(=O)c1cn(CC(=O)N(C)C)nn1`, the cytotoxicity at 10 µM was -0.367%.

For the molecule `Cc1cc2c(cc1CN1CCCCC1CCn1ccnc1C)OCO2` (stereo not drawn), the cytotoxicity at 10 µM is 3.09%.

Regarding `CCCc1cc(N2CCC(Cc3cccc(C(N)=O)c3)C2)nc(C)n1` (stereo not drawn), the cytotoxicity at 10 µM is -1.62%.

On to `Cc1nc(C2(NCC(=O)NC(=O)Nc3ccccc3)CCCCC2)no1`, for which the cytotoxicity at 10 µM worked out at 30.4%.

For `c1coc(-c2nc3c(c(NCc4n[nH]c5c4CCC5)n2)CCNCC3)c1`, the cytotoxicity at 10 µM was -3.36%.

For the molecule `CC(C)(C)C(=O)NCC(=O)NCCc1nc(C(F)(F)F)cs1`, the cytotoxicity at 10 µM was 6.16%.

For `c1ccn2cc(CN3CCCC(c4ccn[nH]4)C3)nc2c1` (stereo not drawn), the cytotoxicity at 10 µM was found to be 6.76%.

As for `Cc1occc1C(=O)N1CCC2(CCN(Cc3nccs3)CC2)C1`, the cytotoxicity at 10 µM is -5.33%.

For the molecule `CC(=O)N1CCCN(C(=O)c2cnn(-c3ccccc3Cl)c2)CC1`, the cytotoxicity at 10 µM is -11.4%.

Take `CN(Cc1cc(Br)cn1C)C(=O)Cc1cccc(O)c1`: the cytotoxicity at 10 µM is -4.99%.

As for `CC(C)c1ccc(CS(=O)(=O)Cc2nc(N)nc(N(C)C)n2)cc1`, the cytotoxicity at 10 µM came to 7.34%.

As to `Cc1nnc(C(C)NCC2(c3ccc(Cl)cc3)CCCC2)o1` (stereo not drawn), the cytotoxicity at 10 µM worked out at 8.29%.

As to `Fc1cccc(-c2nnn3c2COC(CNc2ncccn2)C3)c1` (stereo not drawn), the cytotoxicity at 10 µM is -65.3%.

Consider `O=C(NCCOc1ncc(Cl)cc1Cl)c1cccnc1`, for which the cytotoxicity at 10 µM is -3.23%.

Consider `Cc1cccc(N2CCC(N3CCCC4(CN(C)C(=O)O4)C3)CC2)c1C` (stereo not drawn), for which the cytotoxicity at 10 µM is -12.8%.

Consider `Cc1csc(CCNc2ccc(C#N)cc2F)n1`, for which the cytotoxicity at 10 µM was found to be 2.17%.

Take `CCCN1C(=O)[C@@H]2[C@@H](CCN2C(=O)COC)N(Cc2cccs2)C1=O`: the cytotoxicity at 10 µM came out at 0.121%.

Turning to `CN(c1ncnc2c1cnn2C)C1CCCN(c2cccnn2)C1` (stereo not drawn), the cytotoxicity at 10 µM turned out to be 3.93%.

Consider `O=C(O)c1ccc(N2CCC(Oc3cccc(F)c3)CC2)nc1`, for which the cytotoxicity at 10 µM was -60.7%.
